≈ marks a conversion by molar mass, not a printed value. Numbered stars: 1 amine (or outer) side, 2 acyl side, 3 side chain; on linkers, the order of the positions; unused ones are H or OH. Peptide text beside a SMILES is read from it. * marks the point of attachment. Piperazinyl(4-(2,3-Cl2Ph)) = Clc1cccc(N2CCN(*)CC2)c1Cl; Thiocarbamoyl(4-MeOPh) = COc1ccc(NC(=S)*)cc1; X1 = Fc1ccc2c(C3CCN(*)CC3)noc2c1; NH(2-F-phenyl) = Fc1ccccc1N*; CO = O=C([*:1])[*:2]; OcHex = C1CCC(O*)CC1
Legend:
Format in all cases: functional
[1] = tested on: Klebsiella pneumoniae; experiment: Antibacterial activity against Klebsiella pneumoniae at 30 ug/ml after 24 hrs by agar well diffusion method; settings: read-out: DIZ
Outline: (§1)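 Agar well diffusion. Inocula were grown in nutrient broth at 37 °C for 24 h, then subcultured in nutrient broth at room temperature. Compounds were made as a 1 mg/mL DMSO stock and diluted to 30 µg/mL final. Nutrient agar plates were spread-inoculated and 6 mm wells each got 0.1 mL. Controls were amoxicillin (reference) and DMSO (negative). Incubation was 24 h at 37 °C. Inhibition zone was measured in mm as the mean of three determinations.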

[2] = tested on: Fusarium oxysporum; experiment: Antifungal activity against Fusarium oxysporum after 72 hrs by microdilution method
[3] = tested on: Aspergillus flavus; experiment: Ratio of bavistin MIC to compound MIC for Aspergillus flavus after 72 hrs by microdilution method
[4] = tested on: Fusarium oxysporum; experiment: Antifungal activity against Fusarium oxysporum at 30 ug/ml after 72 hrs by agar well diffusion method; settings: read-out: DIZ
Outline: (§2)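 Fungal well diffusion. Inocula were subcultured in nutrient broth for one day, then spread on solidified medium. Compounds were made as a 1 mg/mL DMSO stock and diluted to 30 µg/mL final. Each 6 mm well got 0.1 mL. Controls were bavistin (reference) and DMSO (negative). Plates stood for 3 days at room temperature. Inhibition zone was measured in mm as the mean of three determinations.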

[5] = tested on: Aspergillus niger; experiment: Antifungal activity against Aspergillus niger after 72 hrs by microdilution method
[6] = tested on: Staphylococcus aureus; experiment: Antibacterial activity against coagulase-positive Staphylococcus aureus at 30 ug/ml after 24 hrs by agar well diffusion method; settings: read-out: DIZ; outline: as §1
[7] = tested on: Aspergillus flavus; experiment: Antifungal activity against Aspergillus flavus after 72 hrs by microdilution method
[8] = tested on: Aspergillus flavus; experiment: Antifungal activity against Aspergillus flavus at 30 ug/ml after 72 hrs by agar well diffusion method; settings: read-out: DIZ; outline: as §2
[9] = tested on: Aspergillus niger; experiment: Ratio of bavistin MIC to compound MIC for Aspergillus niger after 72 hrs by microdilution method
[10] = tested on: Xanthomonas oryzae; experiment: Antibacterial activity against Xanthomonas oryzae at 30 ug/ml after 24 hrs by agar well diffusion method; settings: read-out: DIZ
[11] = tested on: Escherichia coli; experiment: Antibacterial activity against Escherichia coli at 30 ug/ml after 24 hrs by agar well diffusion method; settings: read-out: DIZ; outline: as §1
[12] = tested on: Aspergillus niger; experiment: Antifungal activity against Aspergillus niger at 30 ug/ml after 72 hrs by agar well diffusion method; settings: read-out: DIZ; outline: as §2
[13] = tested on: Fusarium oxysporum; experiment: Ratio of bavistin MIC to compound MIC for Fusarium oxysporum after 72 hrs by microdilution method
[14] = tested on: Xanthomonas oryzae; experiment: Antibacterial activity against Xanthomonas oryzae after 24 hrs by microdilution method
[15] = tested on: Escherichia coli; experiment: Antibacterial activity against Escherichia coli after 24 hrs by microdilution method
[16] = tested on: Klebsiella pneumoniae; experiment: Antibacterial activity against Klebsiella pneumoniae after 24 hrs by microdilution method
[17] = tested on: Staphylococcus aureus; experiment: Antibacterial activity against coagulase-positive Staphylococcus aureus after 24 hrs by microdilution method

Structure (SMILES)	zone of inhibition at 30 µg/mL [1] [mm]	MIC [2] [µg/mL]	Ratio [3]	zone of inhibition at 30 µg/mL [4] [mm]	MIC [5] [µg/mL]	zone of inhibition at 30 µg/mL [6] [mm]	MIC [7] [µg/mL]	zone of inhibition at 30 µg/mL [8] [mm]	Ratio [9]	zone of inhibition at 30 µg/mL [10] [mm]	zone of inhibition at 30 µg/mL [11] [mm]	zone of inhibition at 30 µg/mL [12] [mm]	Ratio [13]	MIC [14] [µg/mL]	MIC [15] [µg/mL]	MIC [16] [µg/mL]	MIC [17] [µg/mL]
COc1ccc(NC(=S)NCC(=O)N[C@@H](CCC(=O)OC2CCCCC2)C(=O)NCC(=O)N[C@@H](Cc2ccccc2)C(=O)N2CCC[C@H]2C(=O)NCC(=O)N[C@H](C(=O)NCC(=O)N[C@H](C(=O)N2CCC[C@H]2C(=O)NCC(=O)N[C@H](C(=O)NCC(=O)N[C@@H](Cc2ccccc2)C(=O)N2CCC[C@H]2C(=O)NCC(=O)N[C@@H](Cc2ccccc2)C(=O)NCC(=O)N[C@@H](Cc2ccccc2)C(=O)N2CCC[C@H]2C(=O)NCC(=O)N[C@H](C(=O)NCC(=O)N[C@H](C(=O)N2CCC[C@H]2C(=O)NCC(=O)N[C@H](C(=O)NCC(=O)N[C@@H](Cc2ccccc2)C(=O)N2CCC[C@H]2C(=O)N2CCN(c3cccc(Cl)c3Cl)CC2)C(C)C)C(C)C)C(C)C)C(C)C)C(C)C)C(C)C)cc1 ({Thiocarbamoyl(4-MeOPh)}-GE(OcHex)GFPGVGVPGVGFPGFGFPGVGVPGVGFP-{Piperazinyl(4-(2,3-Cl2Ph))})	15	3.25 (≈ 1.01 µM)	10	38	2.75 (≈ 0.858 µM)	14	2.75 (≈ 0.858 µM)	37	10	13	15	42	10	–	–	–	–
CC(C)[C@H](NC(=O)CNC(=O)[C@@H]1CCCN1C(=O)[C@H](Cc1ccccc1)NC(=O)CNC(=O)[C@H](CCC(=O)OC1CCCCC1)NC(=O)CNC(=O)Nc1ccccc1F)C(=O)NCC(=O)N[C@H](C(=O)N1CCC[C@H]1C(=O)NCC(=O)N[C@H](C(=O)NCC(=O)N[C@@H](Cc1ccccc1)C(=O)N1CCC[C@H]1C(=O)NCC(=O)N[C@@H](Cc1ccccc1)C(=O)NCC(=O)N[C@@H](Cc1ccccc1)C(=O)N1CCC[C@H]1C(=O)NCC(=O)N[C@H](C(=O)NCC(=O)N[C@H](C(=O)N1CCC[C@H]1C(=O)NCC(=O)N[C@H](C(=O)NCC(=O)N[C@@H](Cc1ccccc1)C(=O)N1CCC[C@H]1C(=O)N1CCN(c2cccc(Cl)c2Cl)CC1)C(C)C)C(C)C)C(C)C)C(C)C)C(C)C ({NH(2-F-phenyl)-CO}-GE(OcHex)GFPGVGVPGVGFPGFGFPGVGVPGVGFP-{Piperazinyl(4-(2,3-Cl2Ph))})	21	2 (≈ 0.629 µM)	10	43	2 (≈ 0.629 µM)	20	1.75 (≈ 0.551 µM)	42	10	19	22	48	10	–	–	–	–
O=C(CNC(=O)Nc1ccccc1F)NCC(=O)N[C@@H](Cc1ccccc1)C(=O)N1CCC[C@H]1C(=O)N1CCC(c2noc3cc(F)ccc23)CC1 ({NH(2-F-phenyl)-CO}-GGFP-X1)	27	14 (≈ 19.6 µM)	–	31	9 (≈ 12.6 µM)	25	13 (≈ 18.2 µM)	29	–	29	31	34	–	9 (≈ 12.6 µM)	12 (≈ 16.8 µM)	9 (≈ 12.6 µM)	11 (≈ 15.4 µM)
CC[C@H](C)[C@H](NC(=O)CNC(=O)CNC(=O)Nc1ccccc1F)C(=O)N1CCC[C@H]1C(=O)N1CCN(c2cccc(Cl)c2Cl)CC1 ({NH(2-F-phenyl)-CO}-GGIP-{Piperazinyl(4-(2,3-Cl2Ph))})	23	15 (≈ 21.7 µM)	–	30	11 (≈ 15.9 µM)	24	14 (≈ 20.2 µM)	28	–	26	29	32	–	10 (≈ 14.4 µM)	13 (≈ 18.8 µM)	10 (≈ 14.4 µM)	12 (≈ 17.3 µM)

From ChEMBL document CHEMBL1932971, “Synthesis of uriedo and thiouriedo derivatives of peptide conjugated heterocycles - A new class of promising antimicrobials” (2012)
